Assay results from ChEMBL document CHEMBL1240414, “Synthesis and anticonvulsant activity of new 6-methyl-1-substituted-4,6-diazaspiro[2.4]heptane-5,7-diones” (Eur J Med Chem, 2010).
The source made the active and inactive calls.

Legend:
[1] = test system: Mus musculus; assay: Anticonvulsant activity in Kunming mouse assessed as protection against maximal electroshock-induced seizures at 30 mg/kg, ip after 0.5 hrs; type: functional, organism-based; parameters: dose 30 mg/kg
[2] = test system: Mus musculus; assay: Anticonvulsant activity in Kunming mouse assessed as protection against maximal electroshock-induced seizures at 30 mg/kg, ip after 4 hrs; type: functional, organism-based; parameters: dose 30 mg/kg
[3] = test system: Mus musculus; assay: Anticonvulsant activity in Kunming mouse assessed as protection against subcutaneous pentylenetetrazole-induced seizures at 100 mg/kg, ip after 0.5 hrs; type: functional, organism-based; parameters: dose 100 mg/kg
Outline: (§1)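 Male Kunming mice (20 ± 2.0 g) received the compound ip as a suspension in 0.5% methylcellulose at 30, 100 or 300 mg/kg, one to four mice per dose. Pentylenetetrazole in 0.9% saline was given sc at 0.5 h and 4.0 h after dosing. Protection meant no threshold seizure (one clonic spasm episode of at least 5 s). Scored as protected/tested.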

[4] = test system: Mus musculus; assay: Anticonvulsant activity in Kunming mouse assessed as protection against subcutaneous pentylenetetrazole-induced seizures at 100 mg/kg, ip after 4 hrs; type: functional, organism-based; parameters: dose 100 mg/kg; outline: as §1
[5] = test system: Mus musculus; assay: Anticonvulsant activity in Kunming mouse assessed as protection against subcutaneous pentylenetetrazole-induced seizures at 300 mg/kg, ip after 4 hrs; type: functional, organism-based; parameters: dose 300 mg/kg; outline: as §1
[6] = test system: Mus musculus; assay: Neurotoxicity in Kunming mouse assessed as minimum motor impairment at 100 mg/kg, ip after 0.5 hrs by rotarod test; type: toxicity, organism-based; parameters: dose 100 mg/kg, route intraperitoneal; details: in vivo
Outline: (§2)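 Rotorod neurotoxicity in male Kunming mice (20 ± 2.0 g) given ip doses of 30, 100 or 300 mg/kg as a suspension in 0.5% methylcellulose, one to four mice per dose. Motor impairment was examined at 0.5 h and 4.0 h after injection. Reported as number of animals showing toxicity/number tested.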

[7] = test system: Mus musculus; assay: Neurotoxicity in Kunming mouse assessed as minimum motor impairment at 100 mg/kg, ip after 4 hrs by rotarod test; type: toxicity, organism-based; parameters: dose 100 mg/kg, route intraperitoneal; details: in vivo; outline: as §2
[8] = test system: Mus musculus; assay: Anticonvulsant activity in Kunming mouse assessed as protection against subcutaneous pentylenetetrazole-induced seizures at 30 mg/kg, ip after 0.5 hrs; type: functional, organism-based; parameters: dose 30 mg/kg; outline: as §1
[9] = test system: Mus musculus; assay: Neurotoxicity in Kunming mouse assessed as minimum motor impairment at 30 mg/kg, ip after 4 hrs by rotarod test; type: toxicity, organism-based; parameters: dose 30 mg/kg, route intraperitoneal; details: in vivo; outline: as §2
[10] = test system: Mus musculus; assay: Anticonvulsant activity in Kunming mouse assessed as protection against subcutaneous pentylenetetrazole-induced seizures at 30 mg/kg, ip after 4 hrs; type: functional, organism-based; parameters: dose 30 mg/kg; outline: as §1
[11] = test system: Mus musculus; assay: Anticonvulsant activity in Kunming mouse assessed as protection against maximal electroshock-induced seizures at 100 mg/kg, ip after 0.5 hrs; type: functional, organism-based; parameters: dose 100 mg/kg
[12] = test system: Mus musculus; assay: Neurotoxicity in Kunming mouse assessed as minimum motor impairment at 30 mg/kg, ip after 0.5 hrs by rotarod test; type: toxicity, organism-based; parameters: dose 30 mg/kg, route intraperitoneal; details: in vivo; outline: as §2
[13] = test system: Mus musculus; assay: Neurotoxicity in Kunming mouse assessed as minimum motor impairment at 300 mg/kg, ip after 0.5 hrs by rotarod test; type: toxicity, organism-based; parameters: dose 300 mg/kg, route intraperitoneal; details: in vivo; outline: as §2
[14] = test system: Mus musculus; assay: Neurotoxicity in Kunming mouse assessed as minimum motor impairment at 300 mg/kg, ip after 4 hrs by rotarod test; type: toxicity, organism-based; parameters: dose 300 mg/kg, route intraperitoneal; details: in vivo; outline: as §2
[15] = test system: Mus musculus; assay: Anticonvulsant activity in Kunming mouse assessed as protection against maximal electroshock-induced seizures at 300 mg/kg, ip after 4 hrs; type: functional, organism-based; parameters: dose 300 mg/kg
[16] = test system: Mus musculus; assay: Anticonvulsant activity in Kunming mouse assessed as protection against subcutaneous pentylenetetrazole-induced seizures at 300 mg/kg, ip after 0.5 hrs; type: functional, organism-based; parameters: dose 300 mg/kg; outline: as §1
[17] = test system: Mus musculus; assay: Anticonvulsant activity in Kunming mouse assessed as protection against maximal electroshock-induced seizures at 100 mg/kg, ip after 4 hrs; type: functional, organism-based; parameters: dose 100 mg/kg

SMILES | Activity [1] | Activity [2] | Activity [3] | Activity [4] | Activity [5] | Activity [6] | Activity [7] | Activity [8] | Activity [9] | Activity [10] | Activity [11] | Activity [12] | Activity [13] | Activity [14] | Activity [15] | Activity [16] | Activity [17]
CC(C)CC1CC12NC(=O)N(C)C2=O (stereo not given) | Active | inactive | inactive | inactive | inactive | Non-toxic | Non-toxic | Active | Non-toxic | inactive | Active | Toxic | Toxic | Non-toxic | – | – | –
COc1ccc(C2CC23NC(=O)N(C)C3=O)cc1OC (stereo not given) | Active | inactive | inactive | inactive | – | Non-toxic | Non-toxic | inactive | Non-toxic | inactive | Active | Non-toxic | – | – | Active | – | –
CC(C)C1CC12NC(=O)N(C)C2=O (stereo not given) | Active | – | inactive | inactive | inactive | Non-toxic | Non-toxic | inactive | Non-toxic | inactive | Active | Non-toxic | Non-toxic | – | Active | inactive | –
COc1cc(C2CC23NC(=O)N(C)C3=O)cc(OC)c1OC (stereo not given) | inactive | inactive | inactive | inactive | – | Non-toxic | Non-toxic | inactive | Non-toxic | inactive | Active | Non-toxic | Non-toxic | Non-toxic | Active | – | inactive
CN1C(=O)NC2(CC2c2ccc(Cl)cc2)C1=O (stereo not given) | inactive | inactive | inactive | inactive | inactive | Toxic | Toxic | inactive | Non-toxic | inactive | Active | Non-toxic | – | – | – | – | inactive
Cc1ccc(C2CC23NC(=O)N(C)C3=O)cc1 (stereo not given) | Active | inactive | inactive | inactive | – | Non-toxic | Non-toxic | inactive | Non-toxic | inactive | Active | Non-toxic | Toxic | Non-toxic | – | – | –
CCCC1CC12NC(=O)N(C)C2=O (stereo not given) | inactive | inactive | inactive | inactive | inactive | Non-toxic | Non-toxic | inactive | Non-toxic | inactive | Active | Toxic | Toxic | Toxic | Active | inactive | –
COc1ccc(OC)c(C2CC23NC(=O)N(C)C3=O)c1 (stereo not given) | Active | inactive | inactive | inactive | inactive | Non-toxic | Non-toxic | inactive | Non-toxic | inactive | Active | Non-toxic | – | – | – | inactive | –
